# Bioassay records (PubChem)
# Most compounds without a hit are left out; they make up all but 5.7% or so of the library.
# SKKanGAS inh = SKKanGAS growth inhibition. S. pyogenes SKKanGAS, kanamycin growth, BacTiter-Glo, 6 h. inhibition, % at 7.5 µM. actives 1.3% (n = 300,000);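 active = mean replicate score, as percent of positive control median, at least 50; inconclusive = mean below 50 but one replicate at or above 50; inactive = mean and every replicate below 50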;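 note: strain carries kanamycin resistance gene driven by streptokinase promoter and grows in 40 µg/ml kanamycin; loss of luminescence reflects streptokinase promoter inhibition or plain growth inhibition; 0% = median of DMSO wells and 100% = positive control at its reference dose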
# Mdm2-MdmX inh = human Mdm2/MdmX binding inhibition. O15151+Q00987. SaOS-2 split-luciferase Mdm2/MdmX complementation, luminescence. inhibition, % at 8 µM. actives 3% (n = 330,000);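 active = inhibition of at least 50% at 8 µM in the primary screen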
# Target sequence (O15151 whole entry, looked up): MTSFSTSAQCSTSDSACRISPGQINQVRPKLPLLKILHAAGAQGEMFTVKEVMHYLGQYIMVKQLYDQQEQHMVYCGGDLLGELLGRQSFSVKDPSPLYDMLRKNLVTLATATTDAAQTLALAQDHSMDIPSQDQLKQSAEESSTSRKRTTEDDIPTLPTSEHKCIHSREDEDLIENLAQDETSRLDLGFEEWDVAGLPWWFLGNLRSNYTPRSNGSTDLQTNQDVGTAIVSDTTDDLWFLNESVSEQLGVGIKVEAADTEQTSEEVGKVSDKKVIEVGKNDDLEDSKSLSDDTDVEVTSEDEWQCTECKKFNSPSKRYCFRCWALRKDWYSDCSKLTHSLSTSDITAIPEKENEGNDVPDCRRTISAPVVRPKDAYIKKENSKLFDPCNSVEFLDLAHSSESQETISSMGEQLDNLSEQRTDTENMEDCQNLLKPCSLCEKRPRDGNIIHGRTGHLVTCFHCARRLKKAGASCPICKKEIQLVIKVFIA
# Target sequence (Q00987 whole entry, looked up): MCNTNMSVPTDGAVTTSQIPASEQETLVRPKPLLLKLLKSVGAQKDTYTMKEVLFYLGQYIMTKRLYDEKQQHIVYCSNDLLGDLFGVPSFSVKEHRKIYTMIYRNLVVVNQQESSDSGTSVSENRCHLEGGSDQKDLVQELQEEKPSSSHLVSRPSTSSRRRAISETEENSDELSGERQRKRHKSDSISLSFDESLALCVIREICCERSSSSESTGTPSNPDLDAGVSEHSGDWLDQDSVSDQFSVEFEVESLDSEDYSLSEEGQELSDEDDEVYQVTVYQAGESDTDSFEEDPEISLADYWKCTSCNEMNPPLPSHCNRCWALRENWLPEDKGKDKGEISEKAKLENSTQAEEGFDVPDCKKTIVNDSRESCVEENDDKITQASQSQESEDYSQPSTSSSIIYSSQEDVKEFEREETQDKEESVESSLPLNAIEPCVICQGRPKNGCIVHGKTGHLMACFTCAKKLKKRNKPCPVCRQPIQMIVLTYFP
# Calb FLC = affects C. albicans growth with fluconazole. actives 0.57% (n = 300,000). C. albicans CaCi-2 (fluconazole-resistant clinical isolate) + fluconazole, Alamar Blue growth, 48 h. growth inhibition, % (test concentration not listed). AID 1979;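 active = growth inhibition above about 58% in most replicates, limit read from the data, passing the limit was not always enough; inconclusive = exactly half the replicates above a set limit; inactive = most replicates below a set limit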;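 note: all wells also contain fluconazole at 8 µg/ml as a sub-toxic cotreatment; 0% = median of DMSO wells and 100% = median of geldanamycin control wells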
# Beta apoptosis = blocks beta cell apoptosis | INS-1E cytokine-induced death, ATP luminescence, 48 h; percent of positive-control rescue, neutral wells zero | actives 0.8% (n = 300,000) | protection from apoptosis, % (no concentration beside the values) | AID 435005;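 active = Every replicate reaches about 75%, or at least half do and their mean reaches it too, limit read from the data; inconclusive = At least half of replicates reach the limit but their mean does not; inactive = Under half of replicates reach the limit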;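 note: 0% = cytokine-treated negative control wells and 100% = positive control rescue; higher means more ATP so stronger rescue from cytokine killing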
# CSC inhib = blocks cancer stem cells; actives 1.1% (n = 300,000); inhibition, % at 7.5 µM; cancer stem cell-like cells viability, luminescence; in the data active = inhibition above about 75%; inconclusive = no clear call, values can overlap the other calls; tested in HMLE shEcad cells
# T cruzi inh = blocks replication of Trypanosoma cruzi | T. cruzi beta-gal in NIH3T3, luminescence, 90 h | inhibition, % (concentration not given with the values) | actives 1.4% (n = 300,000) | AID 1885;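 active = mean inhibition across valid replicates above about 55%, limit read from the data; inconclusive = mean below that limit but half or more replicates reach it; inactive = mean below it, under half of replicates reach it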;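 note: signal also drops with host cell toxicity which is not excluded here; 0% = plate median of DMSO wells and 100% = zero luminescence signal; higher percent means less beta-gal luminescence so fewer parasites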
#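 System: Mouse NIH/3T3 fibroblasts infected with β-gal-expressing T. cruzi Tulahuen C4 | Quantity: NIH/3T3 cells, 5,000 per well | Reagent: 5000 reporter trypomastigotes per well | Dosing: Compound pinned at 50 nL/well, DMSO | Schedule: 3 h host attachment, then at least 90 h co-culture | Detection: GalScreen luminescence, 60 min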
# Mdm2 MdmX conf = human Mdm2/MdmX binding inhibition, confirmed. shares compounds with Mdm2-MdmX inh. luminescent assay. inhibition, % at 8 µM. actives 55% (n = 10,000). AID 489028; in the data active = inhibition above about 40%
# FLuc counter = counter-screen for Mdm2/MdmX inhibitors: full-length luciferase. shares compounds with Mdm2-MdmX inh. SaOS-2 full-length luciferase counterscreen, luminescence. inhibition, % at 8 µM. actives 77% (n = 6,200);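 active = mean inhibition at 8 µM reaching about 37%, which flags the compound as non-specific, limit read from the data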;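 note: p53-null SaOS-2 cells with luciferase driven by a doxycycline-inducible promoter; compound on cells about two nights before reading with doxycycline added after day one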
# The depositor's hits bear a star; ? = inconclusive; nt = not tested or not shown.
SMILES,SKKanGAS inh,Mdm2-MdmX inh,Calb FLC,Beta apoptosis,CSC inhib,T cruzi inh,Mdm2 MdmX conf,FLuc counter
CCOC(=O)/C=C/C(=O)Nc1ccc(S(=O)(=O)Nc2c(C)cc(C)cc2C)cc1,-12.4,50.5*,21.8,-6.2,43.7,-19.7,27.9,nt
O=C(O)CC(NC(=O)CCc1ccccc1)c1ccc(Cl)cc1 (stereo not drawn),3.4,-9.1,12.2,-9.4,4.7,3.7,nt,nt
O=P(O)(Cc1ccccc1)Cc1ccccc1,1.4,-7.9,10.6,1.2,7.6,-8.0,nt,nt
COc1ccc(S(=O)(=O)Nc2c(O)ccc3ccccc23)cc1OC,16.5,41.4,-0.4,-22.3,9.5,5.7,nt,nt
CNC(=O)c1ccc(CN(C)CC(=O)Nc2ccccc2C(=O)NC2CC2)cc1,nt,8.9,nt,10.2,14.3,nt,nt,nt
COC(=O)[C@]1(Cc2ccccc2)N[C@H](CN(C)C(=O)Nc2ccc(C(F)(F)F)cc2)[C@@H]2C(=O)N(Cc3ccccc3)C(=O)[C@@H]21,nt,70.1*,nt,6.5,nt,nt,42.5*,65.2*
COc1ccc(C)cc1S(=O)(=O)N(CC(=O)NC1CCCC1)c1ccc(F)cc1,11.0,13.8,1.1,-0.7,-3.3,-6.2,nt,nt
CCc1nc(SCC(=O)N2c3ccccc3CC2C)c2c(C)c(C)sc2n1 (stereo not drawn),50.5*,98.0*,-1.4,20.3,48.5,28.1,93.0*,52.8*
CCC(C)Nc1nc(N)c([N+](=O)[O-])c(Nc2ccccc2OC)n1 (stereo not drawn),1.5,58.6*,10.0,-4.4,27.4,15.9,24.1,nt
Cc1onc(-c2c(Cl)cccc2Cl)c1C(=O)NCCc1ccncc1,-9.4,3.9,3.9,-6.0,13.5,-6.8,nt,nt
Oc1ccc(-c2cc(-c3ccc(O)cc3)nc(-c3ccccc3)n2)cc1,103.1*,83.2*,-0.6,-0.8,104.8*,55.4*,28.6,nt
Cn1nccc1C(=O)N(CCN1CCCCC1)CC1CCCN(C2CCCC2)C1 (stereo not drawn),39.8,-28.0,-2.2,nt,-5.6,26.3,nt,nt
CCOc1cc(C(C(=O)NCC2CCCO2)N(C(=O)Cn2nnc3ccccc32)c2ccc(OC)c(OC)c2)ccc1O (stereo not drawn),-1.2,-17.9,4.5,-5.5,nt,-4.7,nt,nt
CC(=O)c1ccc(N2CCN(C(=O)c3ccc(C(=O)c4ccccc4)cc3)CC2)cc1,nt,-5.3,nt,nt,nt,nt,nt,nt
C=CC(=O)N=c1sc2ccccc2n1-c1ccccc1,-9.4,82.3*,22.2,nt,47.6,-160.6,80.3*,37.1*
COc1cccc(OC)c1NC(=O)CN1CCN(C)CC1,2.3,10.7,-4.1,-2.8,11.5,1.2,nt,nt
COc1ccc(NC(=O)CN(C)C(=O)CCCN2C(=O)c3cccc4cccc(c34)C2=O)cc1,-3.8,12.2,-1.0,-1.7,12.2,3.6,nt,nt
O=c1cccc2c1c1cc[nH]c3ccc(=O)n2c31,-7.8,72.5*,0.6,-5.4,-11.1,5.5,67.6*,53.2*
O=C1N(c2ccccc2C(F)(F)F)O[C@]1(c1ccccc1)C1CCCC1,nt,79.3*,nt,-0.2,5.1,nt,53.2*,50.2*
Cc1nc(SCc2nc3cc(Cl)c(F)cc3[nH]2)c2oc3ccccc3c2n1,nt,91.7*,nt,15.6,nt,nt,42.2*,31.6
Cc1c(C(=O)Nc2nonc2-c2ccc(F)cc2)oc2ccc(F)cc12,57.1*,85.8*,nt,-1.5,?,-18.9,76.5*,52.0*
CNC(=O)c1ccc(-c2sc3nc(N4CCOCC4)c4c(c3c2N)CC(C)(C)OC4)o1,3.3,61.0*,2.4,15.9,-4.3,8.8,-7.7,nt
CCN(CC)CCN(Cc1cc2ccc(C)c(C)c2[nH]c1=O)C(=S)NCc1ccco1,1.0,88.2*,-3.4,-5.2,-2.3,44.0,53.9*,81.8*
CCCCCCCn1c(=N)n(CC(=O)c2ccco2)c2ccccc21,2.7,63.1*,3.0,23.1,-2.4,43.1,16.1,nt
N#C/C(=C\c1ccc(-c2ccc(F)cc2)o1)C(=O)Nc1nc(-c2cccs2)cs1,8.1,71.0*,-6.9,0.5,12.3,-54.9,20.9,nt
SMILES,SKKanGAS inh,Mdm2-MdmX inh,Calb FLC,Beta apoptosis,CSC inhib,T cruzi inh,Mdm2 MdmX conf,FLuc counter
Cc1ccc(NC2=NC(c3ccc(O)cc3)n3c(nc(C)cc3=O)N2)cc1 (stereo not drawn),0.3,-2.3,-3.2,0.3,-14.9,-7.9,nt,nt
ClCc1nc2ccccc2c2ccccc12,-3.2,51.7*,-14.0,26.2,23.7,-5.8,25.6,nt
Cc1ccc(C(=O)N2CCN(C)CC2)cc1S(=O)(=O)N1CCCCCC1,0.2,5.0,-6.5,-14.6,-1.4,3.3,nt,nt
Cc1ccc(OCCCN2C(=O)C(=O)c3cccc(C)c32)cc1,-7.1,20.4,1.7,-2.8,-9.9,-1.0,nt,nt
C=C(C)COc1ccc(-c2[nH]ncc2-c2ccc(Br)cc2)c(O)c1,64.7*,59.7*,21.7,6.8,67.7,2.7,61.9*,44.4*
CCc1ccc(OCC(=O)NC(NC(=S)Nc2ccc(Cl)cc2)C(Cl)(Cl)Cl)cc1 (stereo not drawn),17.5,84.3*,-1.0,23.1,4.1,54.0,92.1*,22.0
N=c1c(S(=O)(=O)c2ccc(Cl)cc2)cc2c(=O)n3ccccc3nc2n1C1CCCCC1,17.0,29.4,-10.0,-2.6,-7.5,51.1,nt,nt
CCCCCCCC(=O)N/N=C(\C)c1ccc(O)cc1O,10.3,34.3,2.7,17.8,-5.3,-17.2,nt,nt
O=C(c1ccc(Br)o1)N1CCN(Cc2ccccc2Cl)CC1,18.1,16.8,-7.4,nt,nt,-22.9,nt,nt
CCCCN1C2=NC(c3ccccc3)CN2c2ccccc21 (stereo not drawn),-2.2,-4.2,3.6,8.6,-18.0,-8.1,nt,nt
COc1ccc([N+](=O)[O-])cc1Nc1ncnc2ccccc12,-3.7,13.5,?,1.4,-15.5,3.0,nt,nt
O=C(Nc1cccc(Cl)c1)Nc1nnc(CC2=CCCCC2)s1,-3.5,79.9*,5.2,35.2,29.7,19.1,42.8*,87.7*
Cc1cc(C(=O)COC(=O)c2ccco2)c(C)n1Cc1ccco1,-8.0,63.5*,-5.1,-2.7,-12.7,8.0,82.0*,98.2*
Cc1ccc(S(=O)(=O)c2cc3c(=O)n4ccccc4nc3n(C)c2=N)cc1C,2.1,86.5*,-22.6,-8.1,-10.6,11.0,24.1,nt
O=C(NNC(=O)C12CC3CC(CC(C3)C1)C2)c1ccccc1[N+](=O)[O-],-0.1,23.5,3.2,-4.8,-6.3,-10.9,nt,nt
Cc1ccccc1N(C(=O)Cc1c[nH]c2ccccc12)C(C(=O)NC1CCCCC1)c1ccco1 (stereo not drawn),-5.9,20.5,-27.8,15.6,9.9,28.4,nt,nt
FC(F)(F)c1nnc(-c2ccccc2)nc1Oc1ccc(Cl)cc1Cl,-3.7,32.0,14.3,0.6,nt,-12.8,nt,nt
COc1ccc(C(=O)NC(=S)NCc2cccnc2)cc1Cl,-3.6,34.9,4.8,-4.0,-7.4,13.2,nt,nt
N#CCCN(C(=O)c1cc2c(s1)-c1ccccc1S(=O)(=O)C2)c1ccccc1,8.5,19.5,21.7,4.6,13.0,-0.8,nt,nt
CCCCCCc1cc2cc(C(=O)Nc3ccc(OC)cc3)c(=O)oc2cc1O,-0.3,100.1*,-1.4,50.4,54.3,-3.5,34.3,nt
